proCasp7 act: counter-screen: procaspase-7 (human) activation; P55210; 0.093% of 330,000 active; recombinant procaspase-7, Ac-DEVD-pNA absorbance 405 nm; D23A/D198A/D206A triple mutant, cannot self-cleave; scale: DMSO 0, 5 µM enzyme 100; activation, % at 8.5 µM; AID 463210;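 active = percent activation above the screen-wide mean plus 3 SD, cut at about 25% in these data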
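buffer or medium = Zinc-free HEPES/NaCl buffer, pH 7.4 | material = Procaspase-7 triple mutant (PC-7 D3A) | input = 2 µM procaspase-7 mutant as dispensed | signal = Epi-absorbance of released pNA at 405 nm, two timepoints | timing = 1 h preincubation, 2 h reaction | replicates = singlicate compound testing | evaluation = % activation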
aDG glyco act: increases alpha dystroglycan glycosylation. activation, % at 10 µM. Pro5-aDG cells, alpha-DG glycosylation AlphaScreen (IIH6); 0% Pro5, 100% B10-LARGE cell signal. 0.22% of 360,000 active;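 active = activation of at least 8% versus controls, or a plate z-score of at least 8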;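 note: Pro5 are CHO cells carrying HIG-tagged alpha-DG that lacks glycosylation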
T cell modulator: modulates CD8 T cell binding to vesicles | 2C CD8+ T cell-vesicle binding, flow cytometry; stronger effect = lower value | response (vesicle binding), % at 7 µM | 0.068% of 330,000 active;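 active = response, share of CD8 T cells binding vesicles, and their 90th percentile fluorescence all below set limits, cut at about 80% in these data, passing the limit was not always enough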;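 note: values below 100% mean blocked vesicle binding to the CD8+ T cells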
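Assay system – 2C mouse CD8+ T cells · Also added – QL9-loaded Drosophila micro-vesicles · Timing – Cell–vesicle co-incubation 1.5 h at 37 °C, staining 20 min on ice · Signal – flow cytometry of vesicle-bound cells · Measure – percent CD8+ FL2 mean versus row control · Controls – Peptide-free naked vesicles (low) and QL9 vesicles with 0.7% DMSO vehicle (high)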
procasp3 activ: activators of human procaspase-3; recombinant procaspase-3 D3A, Ac-DEVD-pNA absorbance 405 nm; P42574; AID 463141; activation, % at 8.5 µM; 0.11% of 330,000 active;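 active = activation above the mean of all tested compounds plus 3 SD, cut at about 21% in these data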;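 note: 0% = DMSO alone and 100% = DMSO wells spiked with extra 5 µM PC-3 D3A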
Target sequence (P42574 whole entry D9A/D28A/D175A): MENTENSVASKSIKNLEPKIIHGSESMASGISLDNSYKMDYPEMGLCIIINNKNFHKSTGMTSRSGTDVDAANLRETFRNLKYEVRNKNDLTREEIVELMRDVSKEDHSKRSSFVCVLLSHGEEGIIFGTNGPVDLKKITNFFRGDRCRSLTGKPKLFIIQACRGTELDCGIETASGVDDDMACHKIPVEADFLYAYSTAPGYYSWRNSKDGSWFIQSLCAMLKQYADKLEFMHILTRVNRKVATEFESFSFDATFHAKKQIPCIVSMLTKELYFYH
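Assay system – Procaspase-3 D3A mutant · Benchmarks – DMSO low control, extra-enzyme high control · Technique – 405 nm absorbance of p-nitroaniline, reads at 0 and 120 min · Doses – 8.5 µM nominal · Measure – % activation between DMSO and enzyme-spiked controls · Also added – Ac-DEVD-pNA chromogenic peptide substrate · Schedule – 1 h compound preincubation, 2 h substrate hydrolysis at 25 °C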
CaV13 ICDI inh: Disruptors of the CACNA1D IQ motif to Ca2+-dependent inactivation inhibitor domain association, primary screening, Förster resonance energy transfer in intact living …; HEK cells, CFP/YFP FRET ICDI-IQ, plate reader, 10 min; percent FRET-ratio fall versus neutral wells; 0.098% of 340,000 active; inhibition, % at 12.3 µM;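 active = mean replicate inhibition of at least 30% and at least 1% of replicates passing that level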;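 note: 0% = median of the neutral control wells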
GRK2 inh: human GRK2 inhibition via aptamer displacement. inhibition of aptamer binding, % at 10 µM. 0.59% of 330,000 active. P25098. bead flow cytometry, FAM-aptamer displacement from GRK2. AID 488847;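 active = inhibition of aptamer binding above 40%, roughly 3 SD of noise, on plates passing a quality check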;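 note: median bead fluorescence of bound FAM aptamer so fluorescent compounds give negative values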
Numbers without * were called inactive; . = no result shown; + = active, no number. A selection: hits, their analogues and other compounds. The true share with any hit is near 1.1%.

SMILES	proCasp7 act	aDG glyco act	T cell modulator	procasp3 activ	CaV13 ICDI inh	GRK2 inh
Nc1nc(NCc2ccccc2)nc(NCCO)c1[N+](=O)[O-]	3	0	470	-1	-5	2
[O-]/[N+](=C/c1ccccc1)c1ccccc1	4	0	405	1	45*	0
CCOC(=O)c1c(NC(NC(C)=O)C(Cl)(Cl)Cl)sc2c1CCCC2 (stereo not drawn)	-1	0	271	-5	-3	73*
CCc1ccccc1NNC(=O)c1snnc1C	-13	0	52*	-4	-5	10
COc1ccc2c(c1)sc1nc(-c3ccccc3)cn12	-1	14*	178	1	.	3
S=C(Nc1ccc(Nc2ccccc2)cc1)Nc1ccccn1	-3	9.4*	207	-5	-8	3
C[C@H]1CN([C@@H](C)CO)C(=O)CCCn2cc(nn2)CO[C@@H]1CN(C)S(=O)(=O)c1ccccc1F	.	.	.	.	-6	.
O=C(NCCc1nc2ccc(Cl)cc2[nH]1)C1CCC(=O)N(Cc2cccc(F)c2)C1 (stereo not drawn)	-4	0	67*	8	-7	3
CCOc1ccc(C2CC(c3ccccc3C)n3nc(N)nc3N2)cc1 (stereo not drawn)	7	0	53*	4	-3	1
CC(C)(C)OC(=O)N1CCC[C@H]1c1nnc(SCc2cccc(Cl)c2)o1	4	0	135	-4	-4	0
CCOC(=O)c1cc2c(=O)n3ccccc3nc2n(Cc2ccc(Cl)cc2)c1=N	.	0	.	.	+	.
C[C@H](CO)N1C[C@H](C)[C@@H](CN(C)C(=O)Nc2ccccc2)Oc2ccc(NS(=O)(=O)c3cn(C)cn3)cc2C1=O	-3	0	457	1	-4	2
CN1C(=O)c2cccc(NCCCN3C(=O)c4ccccc4C3=O)c2C1=O	5	0	258	2	-8	3
Cc1ccc(-c2nc3ccsc3c(=O)[nH]2)cc1	-5	0	225	-1	60*	1
COc1ccccc1C(=O)n1nc(-c2ccco2)nc1SC	0	0	28*	11	4	3
Cc1ccc(NC2=CC(=O)C(=O)c3ccccc32)cc1	-3	7	920	-2	-6	3
O=C(O)C1CCCCN1C(=O)c1ccc(S(=O)(=O)N2CCCC2)cc1 (stereo not drawn)	.	0	.	.	-5	.
COc1cc(NC(=S)NCCCO)c(OC)cc1Cl	-1	0	265	4	-2	42*
COC(=O)c1ccccc1S(=O)(=O)NNC(=O)C12CC3CC(CC(C3)C1)C2	3	0	268	0	-5	3
Cc1cc(C)c(C)c(S(=O)(=O)N2CCN(c3ncnc4ccccc34)CC2)c1C	-6	2	350	2	-7	0
COc1ccc(NC(=O)Nc2c(O)ccc3ccccc23)cc1	-16	1	39*	-2	-19	2
CC(=O)c1cccc(OCC(=O)N(C)CC(=O)NCc2ccco2)c1	-24	0	806	-10	-7	86*
COCCN1Cc2cc(C(=O)OC)c3c(c2C1=O)c1ccccc1n3S(=O)(=O)c1ccc(C)cc1	.	.	.	.	-4	.
COC(=O)C1CCCCN1C(=O)c1cc(COc2cccc3cnccc23)on1 (stereo not drawn)	5	2	187	-6	-7	0
Cc1ccc(OCC(=O)N(C)CC(=O)NCc2ccco2)c(Br)c1	.	0	.	.	-6	.
CCC1Sc2ccc(S(=O)(=O)Nc3cc(OC)cc(OC)c3)cc2NC1=O (stereo not drawn)	0	0	465	-6	-5	6
NC(=O)c1c(NC(=O)C2CC=CCC2C(=O)O)sc2c1CCCCC2 (stereo not drawn)	-38	0	156	-19	.	48*

Screening results from PubChem.
